Data set [1] has as its system Rattus norvegicus. In words: Antihyperalgesic activity in Sprague-Dawley rat assessed as lesioned paw pressure threshold at 30 ug/kg, icv after 30 mins. The format is functional. In outline: (§1)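 Sciatic nerve-ligated (chronic constriction injury, Bennett–Xie) male Sprague–Dawley rats, 150–200 g, dosed i.c.v.; saline served as vehicle. Paw withdrawal threshold (g) of the lesioned paw was read by analgesimeter before dosing and at 30, 45 and 60 min, max force 240 g. Baseline outliers (<40 g, >75 g) were excluded. Mean ± SEM of 8–14 rats; ANOVA with Fisher PLSD.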

The test system of data set [2] is Rattus norvegicus. In words: Antihyperalgesic activity in Sprague-Dawley rat assessed as lesioned paw pressure threshold at 30 ug/kg, icv after 45 mins. The format is functional. The method in brief:
as §1

For data set [3], the system named is Rattus norvegicus. The data set can be described thus: Antihyperalgesic activity in Sprague-Dawley rat assessed as lesioned paw pressure threshold at 30 ug/kg, icv after 60 mins. The format is functional. In outline:
as §1

Data set [4] concerns Rattus norvegicus. In words: Antihyperalgesic activity in Sprague-Dawley rat assessed as lesioned paw pressure threshold at 100 ug/kg, icv after 45 mins. The format is functional. In outline: as §1
For data set [5], the system named is Rattus norvegicus. The data set can be described thus: Antihyperalgesic activity in Sprague-Dawley rat assessed as lesioned paw pressure threshold at 100 ug/kg, icv after 30 mins. Format: functional. The method in brief:
as §1

Data set [6] has as its system Rattus norvegicus. In words: Antihyperalgesic activity in Sprague-Dawley rat assessed as lesioned paw pressure threshold at 100 ug/kg, icv after 60 mins. The format is functional. In outline: as §1
Data set [7] deals with Rattus norvegicus. In words: Antihyperalgesic activity in Sprague-Dawley rat assessed as lesioned paw pressure threshold at 10 ug/kg, icv after 45 mins. Format: functional. The method in brief: as §1
The test system of data set [8] is Rattus norvegicus. The data set can be described thus: Antihyperalgesic activity in Sprague-Dawley rat assessed as lesioned paw pressure threshold at 10 ug/kg, icv after 30 mins. The format is functional. The method in brief: as §1
Data set [9] deals with Rattus norvegicus. The data set can be described thus: Antihyperalgesic activity in Sprague-Dawley rat assessed as lesioned paw pressure threshold at 10 ug/kg, icv after 60 mins. The format is functional. The method in brief: as §1
The test system of data set [10] is Rattus norvegicus. In words: Analgesic activity against nerve injury-induced hyperalgesia in Sprague-Dawley rat assessed as increase in lesional paw pressure threshold at 10 mg/kg, po after 30 to 60 mins. The format is functional, organism-based. Also noted: dose 10 mg/kg. In outline: (§2)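 Male Sprague–Dawley rats (150–200 g) given a chronic constriction injury: loose ligatures on the right common sciatic nerve (Bennett–Xie), under chloral hydrate anaesthesia. Oral dosing. Analgesimeter paw pressure; withdrawal force in g recorded before and 30, 45, 60 min after dosing, cut-off 240 g. Rats below 40 g or above 75 g at baseline were excluded. Mean ± SEM, 6–11 rats; ANOVA with Fisher PLSD.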

The subject of data set [11] is Rattus norvegicus. In words: Analgesic activity against streptozotocin-induced hyperalgesia in Sprague-Dawley rat assessed as increase in paw mechanical threshold at 50 mg/kg, po. Format: functional, organism-based. Set-up: dose 50 mg/kg. The method in brief: (§3)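 Male Sprague–Dawley rats (150–200 g) were given streptozotocin 50 mg/kg ip and tested 21 days later. Oral dosing; paw pressure analgesimeter read as the force (g) at first struggling, before and at 30–60 min after dosing, cut-off 240 g. Rats below 40 g or above 75 g at baseline were excluded. Mean ± SEM, 9–10 rats; ANOVA with Fisher PLSD.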

Data set [12] concerns Rattus norvegicus. In words: Analgesic activity against streptozotocin-induced hyperalgesia in Sprague-Dawley rat assessed as increase in paw mechanical threshold at 100 mg/kg, po. Set-up: dose 100 mg/kg. The format is functional, organism-based. The method in brief: as §3
The subject of data set [13] is Rattus norvegicus. In words: Neurotoxicity in Sprague-Dawley rat assessed as behavioural impairment at 100 mg/kg, po by rotarod test. Also noted: dose 100 mg/kg, route oral. Format: toxicity, organism-based. The following applies: in vivo. The method in brief: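 Rotarod motor incoordination test in male Sprague–Dawley rats: animals walk against the rotating drum for 30 s, and the readout is the number of falls in 30 s.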

In data set [14] the test system is Rattus norvegicus. In words: Analgesic activity against nerve injury-induced hyperalgesia in Sprague-Dawley rat assessed as increase in lesional paw pressure threshold at 30 mg/kg, po after 30 to 60 mins. The format is functional, organism-based. Set-up: dose 30 mg/kg. The method in brief:
as §2

The test system of data set [15] is Rattus norvegicus. In words: Analgesic activity against nerve injury-induced hyperalgesia in Sprague-Dawley rat assessed as increase in lesional paw pressure threshold at 50 mg/kg, po after 30 to 60 mins. Format: functional, organism-based. Set-up: dose 50 mg/kg. In outline: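 Male Sprague–Dawley rats, 150–200 g, with chronic constriction injury (loose ligatures on right common sciatic nerve, chloral hydrate anaesthesia); oral dosing. Paw pressure analgesimeter measured withdrawal/first-struggle force (g) on lesioned and contralateral paws before and 30, 45, 60 min after dosing. Pre-dose scores below 40 g or above 75 g excluded; 240 g cutoff. Means of 6–11 rats; ANOVA with Fisher's PLSD.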

The species named for data set [16] is Rattus norvegicus. The data set can be described thus: Analgesic activity against streptozotocin-induced hyperalgesia in Sprague-Dawley rat assessed as increase in paw mechanical threshold. The format is functional, organism-based. In outline:
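Male Sprague–Dawley rats, 150–200 g, given streptozotocin 50 mg/kg ip and tested 21 days later; compound given orally at 30–100 mg/kg, with non-diabetic controls. Paw pressure analgesimeter recorded force (g) causing first struggle before and 30, 45, 60 min after dosing; 240 g cutoff. Means of 9–10 rats; ANOVA with Fisher's PLSD.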

The test system of data set [17] is Rattus norvegicus. In words: Antihyperalgesic activity in Sprague-Dawley rat assessed as lesioned paw pressure threshold at 500 ug/kg, icv after 45 mins. The format is functional. The method in brief: (§4)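 Male Sprague–Dawley rats, 150–200 g, with right sciatic nerve chronic constriction injury (Bennett–Xie). Compound given i.c.v. and withdrawal threshold (g) on lesioned and contralateral paws measured with an analgesimeter before dosing and at 30, 45, 60 min. Pre-dose scores outside 40–75 g excluded; 240 g maximum force. 8–14 rats per group; ANOVA with Fisher's PLSD.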

Data set [18] has as its system Rattus norvegicus. The data set can be described thus: Antihyperalgesic activity in Sprague-Dawley rat assessed as lesioned paw pressure threshold at 500 ug/kg, icv after 60 mins. Format: functional. In outline: as §4
For data set [19], the system named is Rattus norvegicus. The data set can be described thus: Antihyperalgesic activity in Sprague-Dawley rat assessed as lesioned paw pressure threshold at 500 ug/kg, icv after 30 mins. Format: functional. In outline:
as §4

The results in this text go back to ChEMBL document CHEMBL1143935, “Synthesis and biological evaluation of novel dimiracetam derivatives useful for the treatment of neuropathic pain” (Bioorg Med Chem, 2008).

Active and inactive are the calls of the source.

For the compound `Cc1cccc(C)c1NC(=O)CN1CCCC1=O` [NEFIRACETAM], the Activity in the data set with Rattus norvegicus [1] was determined as 46.7 g; with Rattus norvegicus [2], 49.5 g; in the data set on Rattus norvegicus [3] it was 47.6 g.

Regarding `O=C1CN2C(=O)CCC2N1` (stereo not drawn) [DIMIRACETAM], the results for the Activity with Rattus norvegicus [4], with Rattus norvegicus [5] and in the data set with Rattus norvegicus [6] were 42.8 g, 41 g and 39.2 g, respectively.

As for `Cc1cccc(N2C(=O)CN3C(=O)CCC32)c1` (stereo not drawn), the Activity with Rattus norvegicus [7] is 63.4 g; in the data set with Rattus norvegicus [8] it was 59.3 g; in the data set on Rattus norvegicus [9], 51.2 g.

For the compound `Cc1ccc(N2C(=O)CN3C(=O)CCC32)cc1` (stereo not drawn), the Activity in the data set with Rattus norvegicus [7] was 57.4 g; in the data set on Rattus norvegicus [8], 54 g; in the data set on Rattus norvegicus [13], “Non-toxic”; in the data set with Rattus norvegicus [9], 45.4 g. The outcome in the data set on Rattus norvegicus [10] was inactive. In addition, the result in the data set with Rattus norvegicus [11], with Rattus norvegicus [12] and in the data set on Rattus norvegicus [14] was Active.

Consider `N#Cc1cccc(N2C(=O)CN3C(=O)CCC32)c1` (stereo not drawn), for which the Activity in the data set with Rattus norvegicus [1] is 49.7 g; with Rattus norvegicus [2], 55.4 g; in the data set listed under Rattus norvegicus [16] it was “Dose-dependent effect”; in the data set on Rattus norvegicus [3], 46.8 g; with Rattus norvegicus [13], “Non-toxic”. For the same compound, in the data set on Rattus norvegicus [15], the outcome was Active.

Turning to `O=C1CCC2N1CC(=O)N2c1ccccc1` (stereo not drawn), the results for the Activity in the data set with Rattus norvegicus [1], in the data set with Rattus norvegicus [2] and in the data set on Rattus norvegicus [3] were 51.7 g, 52.7 g and 53.3 g, respectively.

Take `NCC1(CC(=O)O)CCCCC1` [GABAPENTIN]: the Activity in the data set with Rattus norvegicus [1] was found to be 46.3 g; in the data set on Rattus norvegicus [2], 43.5 g; in the data set on Rattus norvegicus [3] it was 46.1 g.

As for `CC[C@@H](C(N)=O)N1CCCC1=O` [LEVETIRACETAM], the Activity with Rattus norvegicus [17] amounted to 52.1; in the data set with Rattus norvegicus [18] it was 49.3; in the data set with Rattus norvegicus [19], 51.8.

Regarding `CC(C)c1cccc(N2C(=O)CN3C(=O)CCC32)c1` (stereo not drawn), the Activity with Rattus norvegicus [1] was found to be 48.5 g; with Rattus norvegicus [2], 43.7 g; with Rattus norvegicus [3], 42.5 g.

Regarding `N#Cc1ccc(N2C(=O)CN3C(=O)CCC32)cc1` (stereo not drawn), the Activity in the data set with Rattus norvegicus [7] was 55.3 g; in the data set listed under Rattus norvegicus [16], “Dose-dependent effect”; in the data set on Rattus norvegicus [8], 59.4 g; in the data set on Rattus norvegicus [9], 58.2 g. Moreover, in the data set with Rattus norvegicus [15], the outcome was Active.

On to `Cc1ccccc1N1C(=O)CN2C(=O)CCC21` (stereo not drawn), for which the Activity in the data set with Rattus norvegicus [1] is reported as 46.7 g; with Rattus norvegicus [2], 55.3 g; with Rattus norvegicus [3], 54.8 g.
